# MLLE-PAM2 inh: inhibitors of microRNA-mediated deadenylation, human PABP1 MLLE binding; GST-MLLE / FITC-PAM2 fluorescence polarization; inhibition, % at 20 µM; P11940; hit rate 0.36% among 360,000; in the data active = inhibition above about 35%, passing the limit was not always enough;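 also: plate controls were DMSO wells with GST-MLLE for no effect and wells lacking GST-MLLE protein for full effect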
# RBBP9 inhibitor: human RBBP9 hydrolase inhibition | hit rate 0.2% among 220,000 | O75884 | recombinant RBBP9, FP-Rh probe fluorescence polarization | inhibition, % at 7.94 µM;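 active = inhibition above the campaign mean of all tested compounds plus 3 SD, cut at about 14% in these data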;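 also: plate controls were DMSO wells with RBBP9 for no effect and wells lacking RBBP9 protein for full effect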
# Target sequence (O75884 whole entry, looked up): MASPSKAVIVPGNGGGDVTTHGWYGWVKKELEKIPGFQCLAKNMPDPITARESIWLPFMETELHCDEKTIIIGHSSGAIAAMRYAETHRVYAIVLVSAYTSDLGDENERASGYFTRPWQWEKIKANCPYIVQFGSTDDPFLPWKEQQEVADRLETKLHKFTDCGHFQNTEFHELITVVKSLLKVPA
#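 Measured by – fluorescence polarization · Test system – RBBP9 protein · Input – 2.5 µM RBBP9 dispensing solution, before mixing · Measure – percent inhibition from mP, scaled between DMSO and no-protein wells · Benchmarks – DMSO-treated enzyme wells and wells lacking RBBP9 · Times – preincubation 30 min plus labeling 45 min at 25 °C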
# eIF4H inh: inhibitors of RNA binding by human eIF4H; inhibition, % at 35 µM; Q15056; eIF4H fluorescence polarization binding assay; hit rate 0.94% among 290,000;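 also: calls also rest on retests at 20 µM and on dose response follow-up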
# TCR CD3 inh: inhibitors of human TCR-CD3 interaction; TAMRA-labeled TCR probe fluorescence, biochemical; inhibition, % at 9.4 µM; hit rate 0.37% among 360,000; in the data active = inhibition above about 19%;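 also: recombinant mutant TCR 2C K166C tagged with TAMRA read by polarization; 0% = receptor in buffer alone and 100% = receptor with positive control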
# PABP polyA inh: blocks human PABP binding to poly(A) RNA | P11940 | fluorescence polarization | calls only at 35 µM | hit rate 1% among 290,000 | AID 2014;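 also: calls also rest on retests at 20 µM and on dose response follow-up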
# Active calls of the source: *; i = inactive; ? = inconclusive; . = no result shown; + = active, no number. Compounds with a hit are over-represented: about 1.6% of the library has one in this group of screens. Unless noted, no rule for the calls is given here.
SMILES,MLLE-PAM2 inh,RBBP9 inhibitor,eIF4H inh,TCR CD3 inh,PABP polyA inh
C[C@@H]1CCC2[C@](C)(CO)[C@@H](O)CC[C@]2(C)[C@@]12CC[C@@](CO)(CC(=O)O)O2 (stereo not given in full),53*,.,-11,-7,i
COc1ccc(-c2cc(C(=O)N3CCN(c4ccccc4)CC3)c3ccccc3n2)cc1,11,-7,57*,-4,+
Cc1ccc(Cl)cc1-c1ccc(C=Nc2ccc(N3CCOCC3)cc2)o1,-9,-1,-10,5,i
COC(=O)C1=C(C)N(Cc2ccccc2C(F)(F)F)C(=NCc2cc(OC)c(OC)c(OC)c2)NC1c1ccc(Cl)cc1 (stereo not given),.,.,.,-6,.
C#CCOCCOCCOCCNc1nc(N2CCN(C(=O)C(Cc3ccc(O)cc3)n3cc(C(N)C(C)CC)nn3)CC2)nc(N2CCN(C(=O)C(Cc3ccc(O)cc3)n3cc(C(N)C(C)CC)nn3)CC2)n1 (stereo not given),6,-1,-5,8,i
O=[N+]([O-])c1ccccc1CNc1ccc(F)c(Cl)c1,-3,0,74,2,+
Cc1cc2c(c(=O)n1Cc1ccco1)C(c1cccnc1)C(C#N)=C(N)O2 (stereo not given),3,0,124*,1,+
N#CC(c1nc2ccccc2nc1N1CCCC1)S(=O)(=O)c1ccccc1 (stereo not given),23,7,?,6,?
Cc1cnc(CNC(=O)CC2C(=O)NCCN2Cc2cccc(F)c2F)cn1 (stereo not given),21,.,81*,5,+
COc1ccccc1N(CC(=O)NCc1ccco1)S(=O)(=O)c1ccc(C)cc1,18,.,87*,6,+
CCC(CC)C(=O)Nc1cccc(C(=O)Nc2ccc(S(=O)(=O)Nc3ccc(C)cc3)cc2)c1,-7,-32,-2,24*,i
O=S(=O)(c1ccc2ccccc2c1)N1CCOCC1,4,.,-4,7,i
COC(=O)C1=C(C)N(Cc2ccc(C(F)(F)F)cc2)C(=NCC2CC2)NC1c1ccccc1 (stereo not given),.,.,.,-4,.
O=C(Nc1nnc(C2CC2)s1)C1CCCO1 (stereo not given),-8,-15,0.7*,-4,i
CC1(C)Cc2nc3sc4c(SCC(=O)O)ncnc4c3cc2CO1,7,-1,-4,-1,i
O=C(O)C(C(=O)/C=C/c1ccco1)=C1SCCS1,13,-5,74,10,i
CCN(CC)c1ccc2cc(C(=O)Nc3ccccn3)c(=O)oc2c1,16,-1,122*,-5,+
COc1ccc2oc(=Nc3cc(F)ccc3F)c(C(N)=O)cc2c1,12,2,+,4,+
COc1ccc(Nc2sc(C(=O)c3ccc(Cl)cc3)c(N)c2C(=O)Nc2ccccc2OC)cc1,14,3,-7,-6,i
O=C1N=C(N2CCCC2)S/C1=C\c1cn[nH]c1-c1ccccc1,.,-3,-9,.,i
CCCCC(=O)NC(=S)Nc1ccccc1C(=O)Nc1ccccc1,40*,-9,-1,8,i
O=C(NCc1cccc(Cl)c1)c1cnccn1,3,5,34*,4,i
Cc1cc(C)cc(OCC(=O)N/N=C/c2ccco2)c1,4,-6,-7,2,i
C[C@@H]1CN([C@H](C)CO)C(=O)CCCn2cc(nn2)CO[C@H]1CN(C)S(=O)(=O)c1cn(C)cn1,.,.,.,0,.
Cc1ccccc1CN1[C@@H](CC(C)C)COc2cc(Br)ccc2S1(=O)=O,.,.,.,-3,.
SMILES,MLLE-PAM2 inh,RBBP9 inhibitor,eIF4H inh,TCR CD3 inh,PABP polyA inh
Fc1ccc(CN2CCN(c3ncc(Cc4ccccc4)cn3)CC2)c(Cl)c1,.,.,.,8,.
CN1C(=O)c2cccc(NCCCN3C(=O)c4ccccc4C3=O)c2C1=O,-4,-2,66*,-7,+
CCCCNC(=O)CC1S/C(=N/N=C/c2ccc(OC)cc2)NC1=O (stereo not given),-14,3,10*,-1,i
CC(=O)N1CCN(c2ccc(N3CCN(C(C)=O)[C@@H](C)C3)c(C)c2)[C@H](C)C1,.,.,.,7,.
O=C(Nc1cccnc1)c1ccc(CSc2ccc(Cl)cc2)o1,.,.,.,0,.
Nc1cc(=O)[nH]c(SCc2cccc3ccccc23)n1,9,.,5,5,i
COc1ccc(CNC(=O)c2c(N)[nH]c(C(=O)c3ccccc3)c2-c2ccc3ccccc3c2)cc1OC,.,.,.,-1,.
COc1ccc(C(=O)NNC(=S)NC(=O)c2ccco2)cc1,0,-6,2,12,i
O=C(COc1ncnc2ccc(Br)cc12)N1CCOCC1,-10,-1,1.0*,-9,+
Cc1ccccc1-c1n[nH]c(=S)n1/N=C/C=C/c1ccco1,0,2,82*,7,+

# Source: PubChem BioAssay
